# Sampled rows, rich in hits. Any-hit rate of the full collection: about 2.5%.
# Tb MetRS inh – Trypanosoma brucei MetRS inhibition. purified T. brucei MetRS, ATP depletion, Kinase-Glo luminescence. inhibition, % at 11.9 µM. 360,000 tested, 0.4% active. AID 624268;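 active means inhibition above a per-plate cutoff of the control wells' mean inhibition plus 3 SD, cut at about 5.5% in these data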;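 further: 0% = DMSO wells median and 100% = median of wells with control inhibitor compound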
#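 Test system – parasite MetRS enzyme · Reagent – substrates ATP, L-methionine and bulk Escherichia coli tRNA · Doses – 11.9 µM compound single dose, 0.9% DMSO · Times – 15 min enzyme-compound preincubation, 2 h reaction, 10 min detection, 25 °C · Signal – Kinase-Glo luminescence, ATP depletion format · Controls – DMSO-only wells as low control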
# NALP3 yeast inh – blocks the NALP3 inflammasome reconstituted in yeast; Yeast reconstituted NLRP3/ASC/caspase-1, beta-gal luminescence, 24 h; inhibition, % at 10 µM; 330,000 tested, 0.39% active; AID 2825;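 active means inhibition of 50% or more; inactive means inhibition below 50%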;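 further: plate controls were induced DMSO wells for no effect and uninduced yeast grown without galactose for full effect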
# NALP1 yeast inh – NALP1 inhibition | S. cerevisiae NALP1/ASC/caspase-1 growth, X-gal OD620, 72 h | inhibition, % at 10 µM | 280,000 tested, 0.61% active | AID 2071; in the data active means inhibition mostly above about 24%, no sharp cut-off; inactive means mostly below about 32%
# Bfl-1 A1 inh – inhibitors of the anti-apoptotic protein A1, read as caspase activation. MEF A1-2A-BIM cells, Caspase-Glo 3/7 luminescence, 3 h; percent of clofoctol response, vehicle zero. caspase activation, % (test concentration not listed). 330,000 tested, 0.066% active. AID 2462;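 active means over half of replicate activation scores above 10%, or exactly half above 10 with the replicate mean above 10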
# MC4R antagonist – antagonists of human melanocortin 4 receptor (MC4R) | P32245 | MC4R-expressing cells, MTII-stimulated cAMP, LANCE TR-FRET | inhibition, % at 6.5 µM | 360,000 tested, 0.48% active | AID 540295;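 active means inhibition above its plate's cutoff, the mean of tested wells on that plate plus 3 SD, cut at about 29% in these data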;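 further: 0% = Melanotan II alone and 100% = Melanotan II plus saturating MCL0020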
#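 System – human MC4R-expressing U2OS cells · Also added – Melanotan II · Dosing – one concentration, 6.5 µM nominal · Timing – 30-min compound, 1-h challenge, 1-h detection, room temperature · Measured by – Eu-cAMP/anti-cAMP TR-FRET, emission 671 nm · Replicates – singlicate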
# MC4R barr agon – agonists of human melanocortin 4 receptor (MC4R) beta-arrestin; P32245; U2OS MC4R beta-arrestin complementation, luminescence; percent of melanotan II response, DMSO zero; activation, % at 8.9 µM; 360,000 tested, 0.98% active; AID 540308;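 active means activation above a per-plate cutoff, the mean activation of sample wells on that plate plus 3 SD, cut at about 8% in these data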
# MC4R barr ag – human MC4R beta-arrestin agonism confirmation | shares compounds with MC4R barr agon | U2OS MC4R beta-arrestin recruitment, luminescence; scaled DMSO 0%, Melanotan II 100% | activation, % at 8.9 µM | 2,400 tested, 31% active | AID 602192;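 active means mean activation across replicates above the hit cutoff set in the earlier primary screen, cut at about 8% in these data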
# MOR DOR agonist – activates mu-delta opioid heterodimer, MC4R agonist counter-screen | shares compounds with MC4R barr agon | U2OS PathHunter beta-arrestin, beta-gal luminescence; percent of deltorphin B response, DMSO zero | activation, % at 9.2 µM | 2,400 tested, 5.8% active | AID 602194;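 active means mean activation across replicates exceeds the hit threshold derived in the earlier primary screen, cut at about 18% in these data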;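 further: 100% = deltorphin B at 0.9 µM final and 0% = DMSO alone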
# An asterisk follows results filed as active; . = not tested or not shown; ! = not active in a repeat.
SMILES,Tb MetRS inh,NALP3 yeast inh,NALP1 yeast inh,Bfl-1 A1 inh,MC4R antagonist,MC4R barr agon,MC4R barr ag,MOR DOR agonist
CCc1sc(C(=O)Nc2ccc(NC(C)=O)cc2)cc1C,-1,25,27,1,5,-1,.,.
CCOc1ccc(NC(=S)NCc2nc3ccccc3[nH]2)cc1,4,16,6,0,23,3,.,.
Nc1c2c(nc3ccc(Br)cc13)N(c1ccccc1)CC2,1,4,3,0,-8,-1,.,.
CCc1ccc(CCC(=O)Nc2ncc(Cc3ccccc3Cl)s2)o1,0,1,27,2,-27,18*,25*,13
COc1cccc(/C=N/NC(=O)CCn2c3ccccc3c3ccccc32)c1,-1,2,28,0,2,14*,4,7
C=CCOc1ccc(/C=N/N2C(=O)C(CC(=O)Nc3ccc(F)cc3F)SC2=NC)cc1 (stereo not drawn),0,12,.,-2,6,11*,0,4
CC(/C=C/C=C/c1ccccc1)=N/NC(=O)CNc1ccccc1C,0,2,16,-1,-14,14*,29*,10
Cc1ccccc1C(=O)N1CCC(C(=O)NCCc2ccc(S(N)(=O)=O)cc2)CC1,0,4,-4,0,13,0,.,.
Cc1cc(C)nc(N2CCC(C(=O)Nc3cccc(C(F)(F)F)c3)CC2)n1,-2,-3,10,0,1,14*,0,6
CC(C)OCCCNC(=O)c1cc(-c2cccs2)nc2ccccc12,1,15,-6,-1,8,0,.,.
O=C(O)CCSc1nc2ccc(Br)cc2[nH]1,2,16,2,1,5,1,.,.
CCN1CCN(Cc2ccc(NC(=O)c3cc(NC(=O)c4cncc(-c5ccc(C#N)cc5)c4)cc(OC)c3)cc2C(F)(F)F)CC1,-1,4,.,1,3,13*!,20*,13
O=C(N/N=C/c1ccc[nH]1)c1ccc(O)cc1,1,12,-23,0,-3,0,.,.
O=S1(=O)CCN(CCc2ccccc2)CC1,0,.,.,.,7,-1,.,.
O=C(O)CSc1c(Cl)c(=O)oc2ccc(Cl)cc12,0,.,.,.,6,-1,.,.
CN1C(=O)/C(=C/c2ccc(OCc3ccccc3F)cc2)NC1=S,0,6,9,0,8,20*,2,5
CC1CCN(C(=O)c2[nH]cnc2C(=O)Nc2ccccc2F)CC1,0,.,.,.,4,0,.,.
COc1ccc(CNc2nc(NCc3ccc(OC)cc3)c3[nH]cnc3n2)cc1,0,9,.,-1,5,12*,8.8*,3
CNC(=O)/C(C#N)=C/c1ccc(-c2nc3ccccc3s2)o1,-1,13,28,-5,-9,38*,1,5
O=C(Nc1ccc(Cl)cn1)C1CCN(c2ncnc3c2nc2n3CCCCC2)CC1,-1,20,22,1,1,-1,.,.
O=C1c2cccnc2C(=O)N1Cc1ccc(S(=O)(=O)N2CCN(c3ccc(Cl)cc3)CC2)cc1,0,17,21,1,4,11*,3,3
CCOc1ccc(NC(=O)CC(c2ccccc2)c2ccc(F)cc2)cc1 (stereo not drawn),0,13,15,0,4,17*,0,6
CCOc1ccc2nc3cc(NCc4ccc(OC)cc4)ccc3c(N)c2c1,0,20,15,0,19,13*,15*,15
CCOC(=O)N1CCN(c2ccc(Cl)cc2)CC1,-1,14,35,-1,3,1,.,.
Cc1ccccc1NC(=O)Cc1nc(COC(=O)c2cc(Br)ccc2O)cs1,0,1,.,0,0,16*,2,6
SMILES,Tb MetRS inh,NALP3 yeast inh,NALP1 yeast inh,Bfl-1 A1 inh,MC4R antagonist,MC4R barr agon,MC4R barr ag,MOR DOR agonist
Cc1ccc(-c2csc3nc4c5ccccc5c(NCCCN(C)C)nn4c(=O)c23)cc1,-1,18,14,0,0,13*,33*,9
Cc1cccn2c(=O)c3cc(C(=O)NCCc4ccccc4)sc3nc12,0,14,18,0,0,18*,13*,3
COc1ccc(OC)c2sc(NC(=O)c3cccc(N4C(=O)CCC4=O)c3)nc12,0,11,12,0,7,-1,.,.
COc1ccc(OC)c(NC(=O)CSc2ncccc2C(=O)O)c1,-2,20,12,1,0,0,.,.
Nc1[nH]c(C(=O)c2ccccc2)c(-c2ccccc2Br)c1C(=O)c1ccccc1,0,.,.,.,.,.,.,.
O=c1cc(CN2CCN(S(=O)(=O)c3cccc(Cl)c3)CC2)c2ccc(O)cc2o1,0,-4,.,-1,4,-1,.,.
CSc1nc2ccc(NC(=O)COc3ccccc3F)cc2s1,0,33,.,-8,1,10*,0,3
Cc1cccc(N2C(=O)CC(SC(=Nc3ccccc3)Nc3ccccc3)C2=O)c1 (stereo not drawn),-1,1,31,0,7,3,.,.
N#C/C(=C\c1cn(CCOc2ccccc2)c2ccccc12)C(=O)NCc1ccco1,0,24,-9,0,20,21*,35*,9
COc1cc(CN2CCN(Cc3c[nH]c4ccccc34)CC2CCO)cc(OC)c1 (stereo not drawn),0,10,3,0,2,-1,.,.
O=[N+]([O-])c1cc(-c2cccnc2)n[nH]1,0,.,.,.,3,-3,.,.
CC(=O)Nc1cc(-c2cccc(F)c2)cn2c(-c3ccc(F)cc3)cnc12,0,.,.,.,3,40*,64*,2
CC1Cc2cc(S(=O)(=O)N3CCC(C(=O)N4CCN(c5ccccc5F)CC4)CC3)ccc2N1C(=O)C1CC1 (stereo not drawn),1,20,-26,0,2,-1,.,.
Cc1cc(NC(=O)c2noc3c2CCc2ccccc2-3)no1,0,24,29,-1,8,0,.,.
O=C(c1cccc(Br)c1)c1cn(-c2ccccc2)nc1C(=O)c1ccccc1,0,10,22,0,1,1,.,.
CC(=O)Nc1ccc(C(=O)N/N=C/c2cc(Br)cc(Br)c2O)cc1,-1,3,-2,0,8,-1,.,.
CCCCCCCCN1C(=O)[C@H](CC(=O)N2CCSCC2)C[C@@]2(C(=O)OC)CC(C)(C)CC=C12,0,.,.,.,.,.,.,.

# High-throughput results from PubChem BioAssay.
